Data: ChEMBL document CHEMBL1129360, “Carbocyclic nucleosides as inhibitors of human tumor necrosis factor-alpha production: effects of the stereoisomers of (3-hydroxycyclopentyl)adenines” (J Med Chem, 1996)

Legend:
Homo sapiens [1] = organism: Homo sapiens; assay: in vitro inhibitory activity was measured against interleukin-6 (IL-6) production; assay type: functional, organism-based
In short: (§1)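 Human peripheral blood mononuclear cells from normal volunteers were separated by density gradient. Adherent monocyte/macrophages were kept after 1 h and lifted with RPMI-1640/0.2% EDTA/5% FCS. Compounds in PBS (0.16, 0.8, 4.0, 20.0, 100 µM) were added to the cells 15 min before LPS. Cells were incubated 18 h at 37 °C, 5% CO2. Supernatant TNF-α, IL-1β and IL-6 were measured by specific ELISA, giving IC50.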

Homo sapiens [2] = organism: Homo sapiens; assay: in vitro inhibitory activity was measured against interleukin-1-beta (IL1-beta) production; assay type: functional; in short: as §1
Homo sapiens [3] = organism: Homo sapiens; assay: In vitro inhibitory activity was measured against tumor necrosis factor-alpha production; assay type: functional; in short: as §1
Mus musculus [4] = assay: Protective effects against lethal injections of D-galactosamine sensitized Lipopolysaccharide challenged (LD100) CF1 mice (100 mg/kg IP in PBS); assay type: functional
In short: (§2)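 Female CF1 mice were fasted overnight, then given compound at 100 mg/kg ip in PBS 1 h before an ip challenge of D-galactosamine (20 mg) plus S. enteritidis LPS (15-250 ng). The LPS LD100 was set for each shipment of mice, and the challenge was at LD100 or 3× LD100. Mice were refed after challenge and survival was scored at 8 h. PBS vehicle served as control.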

Mus musculus [5] = assay: D-galactosamine sensitized mice were given 3 times the LD100 dose of LPS (100 mg/kg IP in PBS); assay type: functional; in short: as §2

With `CC(=O)CCCCn1c(=O)c2c(ncn2C)n(C)c1=O` [PENTOXIFYLLINE] the IC50 (Homo sapiens [1]) was > 100 µM, the IC50 (Homo sapiens [2]) was > 100 µM and the IC50 (Homo sapiens [3]) was 33 µM. The Survival (Mus musculus [4]) was 66% and the Survival (Mus musculus [5]) was 0%.

For `Nc1ncnc2c1ncn2[C@@H]1CC[C@H](O)C1`, the IC50 (Homo sapiens [1]) was > 100 µM, the IC50 (Homo sapiens [2]) was > 100 µM and the IC50 (Homo sapiens [3]) was 18 µM. The Survival (Mus musculus [4]) was 50% and the Survival (Mus musculus [5]) was 0%.

`Nc1ncnc2c1ncn2[C@H]1CC[C@H](O)C1` was tested, and the IC50 (Homo sapiens [1]) was > 100 µM, the IC50 (Homo sapiens [2]) was > 100 µM and the IC50 (Homo sapiens [3]) was 16 µM. For the same compound, the Survival (Mus musculus [4]) was 63% and the Survival (Mus musculus [5]) was 0%.

In the case of `Nc1ncnc2c1ncn2[C@@H]1CC[C@@H](O)C1`, the IC50 (Homo sapiens [1]) is reported as > 100 µM, the IC50 (Homo sapiens [2]) is reported as 76 µM and the IC50 (Homo sapiens [3]) is reported as 9 µM. The Survival (Mus musculus [4]) was 100% and the Survival (Mus musculus [5]) was 100%.

In the case of `Nc1ncnc2c1ncn2[C@@H]1O[C@H](CO)[C@@H](O)[C@H]1O` [ADENOSINE], the IC50 (Homo sapiens [1]) is reported as > 100 µM, the IC50 (Homo sapiens [2]) is reported as > 100 µM and the IC50 (Homo sapiens [3]) is reported as 6 µM. The Survival (Mus musculus [4]) was 0% and the Survival (Mus musculus [5]) was 0%.

`Nc1ncnc2c1ncn2[C@H]1CC[C@@H](O)C1` was tested, and the IC50 (Homo sapiens [1]) was > 100 µM, the IC50 (Homo sapiens [2]) was > 100 µM and the IC50 (Homo sapiens [3]) was 40 µM. It also gave a Survival (Mus musculus [4]) of 88% and a Survival (Mus musculus [5]) of 0%.
